Screens: PubChem, several laboratories
In the library only some 4% were active in any assay of this set; here they are far more common.
Exocytosis inh: blocks lytic granule exocytosis. TALL-104 LAMP-1 surface exposure, flow cytometry; cells stimulated with thapsigargin and PMA. inhibition, % at 10 µM. AID 651702. 360,000 tested, 0.66% active;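 active = inhibition above about 55%, limit read from the data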
Mdm2 MdmX PPI: inhibitors of human Mdm2/MdmX interaction; O15151+Q00987; SaOS-2 split-luciferase Mdm2/MdmX complementation, luminescence; inhibition, % at 8 µM; 330,000 tested, 3% active;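 active = inhibition of at least 50% at 8 µM in the primary screen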
ABHD5-PLIN5 inh: ABHD5-PLIN5 protein interaction inhibition; 360,000 tested, 0.78% active; AID 602281; inhibition, % at 4 µM; Split G. princeps luciferase complementation, luminescence, 4 h;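 active = inhibition above the mean inhibition across every tested compound plus 3 SD, cut at about 22% in these data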;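 note: 0% = DMSO only wells and the 100% control is not disclosed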
XBP1 UPR activ: activators of adaptive arm of unfolded protein response (XBP1) | 330,000 tested, 0.33% active | activation, % at 20 µM | CHO-XBP1 luciferase reporter, IRE1-XBP1 UPR activation, luminescence; percent of tunicamycin response, DMSO as zero;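 active = versus positive control, 20 µM dose yields 30% or more activation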;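 note: 100% = tunicamycin at 10 µg/mL and 0% = DMSO only wells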
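incubation = overnight seeding at 37 °C, 6 h compound treatment at 37 °C | assay system = CHO-XBP1 cells stably carrying IRE1-XBP1-driven luciferase reporter | input = 1000 cells per well | detection = luciferase luminescence | dosing = single point, 20 µM final compound, 1% DMSO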
UPR CHOP act: activators of apoptotic arm of unfolded protein response (CHOP). activation, % at 10 µM. CHO-CHOP luciferase reporter, UPR activation, luminescence; percent of tunicamycin response over DMSO baseline. 330,000 tested, 0.34% active;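 active = at 10 µM dose, activation of 40% or more, normalized to positive control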;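 note: 100% = tunicamycin at 10 µg/mL and 0% = DMSO alone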
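assay system = CHO CHOP reporter cells | amount = 500 CHO-CHOP cells per well | buffer or medium = F12 with 10% FBS | incubation = 16-18 h cell attachment, then 6 h compound exposure, 37 °C | detection = luminescence read with Steady-Glo | read-out = percent activation relative to tunicamycin control | controls = tunicamycin high control, DMSO low control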
ABHD5-PLIN5 conf: confirmation of human ABHD5-PLIN5 interaction inhibitors; biochemical ABHD5-PLIN5 interaction, luminescence; AID 651612; 2,200 tested, 67% active; shares compounds with ABHD5-PLIN5 inh; inhibition, % at 4 µM; in the data active = inhibition above about 23%;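 note: 0% = DMSO vehicle wells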
HNF4 counter: counter-screen for ABHD5-PLIN5 inhibitors: HNF4 split-luciferase; shares compounds with ABHD5-PLIN5 inh; HNF4 dimerization, luminescence, biochemical; inhibition, % at 4 µM; 2,200 tested, 77% active;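 active = mean inhibition across replicate wells exceeding the computed hit threshold, cut at about 13% in these data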;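 note: light from luciferase halves that rejoin when HNF4 fusion proteins dimerize; 0% = DMSO only wells and the 100% control is not given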
Target sequence (P41235 whole entry, looked up, the tested form may be a part): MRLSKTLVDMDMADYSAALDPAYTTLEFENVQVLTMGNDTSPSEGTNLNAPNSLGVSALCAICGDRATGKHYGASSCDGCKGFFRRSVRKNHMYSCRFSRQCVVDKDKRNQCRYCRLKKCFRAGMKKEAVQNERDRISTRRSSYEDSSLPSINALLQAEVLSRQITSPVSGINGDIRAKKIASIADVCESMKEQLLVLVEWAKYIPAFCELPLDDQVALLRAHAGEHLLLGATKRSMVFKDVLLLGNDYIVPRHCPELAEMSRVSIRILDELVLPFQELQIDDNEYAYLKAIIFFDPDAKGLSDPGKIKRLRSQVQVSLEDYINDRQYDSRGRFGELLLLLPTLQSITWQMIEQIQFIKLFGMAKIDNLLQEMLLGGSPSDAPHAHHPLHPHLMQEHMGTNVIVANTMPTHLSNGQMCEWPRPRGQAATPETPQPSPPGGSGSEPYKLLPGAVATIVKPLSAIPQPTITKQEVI
Active calls of the source: *; . = no result given.

SMILES | Exocytosis inh | Mdm2 MdmX PPI | ABHD5-PLIN5 inh | XBP1 UPR activ | UPR CHOP act | ABHD5-PLIN5 conf | HNF4 counter
C=CCOc1ccc(C[C@H](N)C(=O)NC[C@H]2O[C@@H](n3cnc4c(N)ncnc43)[C@H](O)[C@@H]2O)cc1 | -3 | 8 | -10 | 0 | 2 | . | .
COc1ccc(C=CC(=O)c2ccc(OC)c(OC)c2O)cc1OC | -9 | . | 46* | . | . | 55* | 44*
C=C1C(=O)OC2C=C(CO)C3OC3C3OC3(C)CC(OC(=O)/C(=C/C)COC(C)=O)C12 (configuration not stated) | 19 | . | 52* | . | . | 73* | 82*
COC(=O)N/N=C\c1cc2c(cc1Br)OCO2 | -3 | 5 | -1 | -2 | 1 | . | .
CC(=O)N(c1ccc2oc(=O)sc2c1)S(=O)(=O)c1cccc2cccnc12 | -2 | -36 | 25* | 2 | 2 | -39 | -8
Cc1cc(=O)oc2cc(OCC(O)CN3CCN(c4ccccc4)CC3)ccc12 (configuration not stated) | 8 | -2 | -6 | -1 | -1 | . | .
COc1ccc(NC(=O)CN(C)C(=O)c2ccccc2CCc2ccccc2)cc1 | -3 | 8 | -5 | -3 | -1 | . | .
Nc1sccc1C(=O)N1CCN(c2ccccc2)CC1 | 16 | . | 30* | . | . | 1 | 42*
Cc1ccc(C(=O)NCc2ccco2)cc1S(=O)(=O)N1CCCCC1 | -4 | 13 | 26* | -2 | 0 | 13 | 8
COCC1=C(C(=O)OC)C(c2ccco2)n2ncnc2N1 (configuration not stated) | -4 | 8 | 38* | 0 | 2 | -3 | 9
O=C(/C=C/c1ccccc1[N+](=O)[O-])c1ccc(F)cc1 | 0 | 18 | 34* | 3 | 2 | 86* | 83*
CC(=O)Nc1ccc(-c2ccnc3c2CC(C)(C(=O)Nc2ccccc2)O3)cc1 (configuration not stated) | -17 | . | 4 | . | . | . | .
COc1ccc(-c2cc(C(F)(F)F)nc(S(=O)(=O)CCCC(=O)Nc3cccnc3Cl)n2)cc1OC | 10 | . | 24* | . | . | 33* | 50*
CC(C)CN(C(=O)COC(=O)CNC(=O)c1sc2ccccc2c1Cl)C1CCS(=O)(=O)C1 (configuration not stated) | -1 | 12 | -6 | 2 | 0 | . | .
O=S(=O)(/C(=C/c1ccc(C(F)(F)F)cc1)c1nc2ccccc2[nH]1)c1ccccc1 | 31 | . | 70* | . | . | 104* | 103*
COc1cc2cccc(OC)c(=O)c2c(O)c1OC | 18 | -40 | 1 | 3 | 2 | . | .
Cc1ccc(N2CCN(S(=O)(=O)N3CCCCC3)CC2)c(C)c1 | . | -3 | . | 1 | -1 | . | .
OC(CN1CCN(c2ccccn2)CC1)Cn1c2ccc(Cl)cc2c2cc(Cl)ccc21 (configuration not stated) | 4 | 39 | 8 | 0 | 0 | . | .
COc1ccc(-c2cc(C3CCN(Cc4cccc(C(F)(F)F)c4)CC3)[nH]n2)cc1 | 6 | 10 | 3 | -1 | -4 | . | .
O=C(NC1CCN(S(=O)(=O)c2cccc(F)c2)CC1)c1ccc(F)cc1 | 4 | 18 | -6 | -5 | 2 | . | .
COCCN(C(=O)COC(=O)COc1ccc2ccccc2c1)c1c(N)n(Cc2ccccc2)c(=O)[nH]c1=O | 0 | . | 9 | . | . | . | .
O=C(Cc1ccccc1F)Nc1nc(-c2ccc(F)cc2)cs1 | 6 | 11 | -6 | 1 | 8 | . | .
COc1ccc(C(=O)OCCN=C2NS(=O)(=O)c3ccccc32)cc1OC | 6 | 12 | -6 | 0 | 0 | . | .
CCC(c1ccccc1)c1noc(CCN(CC)CC)n1 (configuration not stated) | -2 | . | 60* | . | . | 73* | 32*
O=C1C(O)=C(O)C(=O)c2ccccc21 | -4 | 9 | 42* | 0 | 2 | 7 | 67*
SMILES | Exocytosis inh | Mdm2 MdmX PPI | ABHD5-PLIN5 inh | XBP1 UPR activ | UPR CHOP act | ABHD5-PLIN5 conf | HNF4 counter
COc1cc2c(C#N)c(N3CCCC3)nc(N)c2c(N)n1 | -7 | 24 | -8 | 7 | 1 | . | .
O=C(NCc1ccco1)c1cccc2c1C(=O)c1ccc(N3CCCC3)cc1S2(=O)=O | 2 | 3 | 26* | -1 | 0 | 33* | 73*
COC(=O)c1cccc(S(=O)(=O)N(Cc2ccco2)Cc2cc3cc(OC)ccc3[nH]c2=O)c1 | 4 | 31 | 42* | 1 | -1 | 56* | 66*
COc1cc2sc(-c3ccc(S(C)(=O)=O)cc3)c(C(=O)NCc3ccc(C)o3)c2cc1OC | 10 | -31 | 33* | -3 | -1 | 9 | 20*
O=C(O)CCC(=O)Nc1sc2c(c1C(=O)Nc1ccccc1)CCCCC2 | 6 | 5 | 24* | 0 | 3 | 9 | -15
Cc1c(Cl)cccc1NC(=O)COC(=O)c1c2c(nc3ccccc13)CCN(Cc1ccccc1)C2 | 6 | 38 | 0 | 0 | 3 | . | .
N#CCSc1nnc(-c2c[nH]c3ccccc23)o1 | 5 | -3 | -2 | 0 | 0 | . | .
CC(C)(C)NC(=O)C(C1CC1)n1c(=O)c(-c2ccco2)nc2ccccc21 (configuration not stated) | -2 | . | 51* | . | . | 73* | 23*
COC(=O)CCCNC(=O)CC1C(=O)NCCN1Cc1ccoc1 (configuration not stated) | 5 | 20 | 3 | 0 | -1 | . | .
O=C(N/N=C/c1ccc(Cl)cc1Cl)c1ccc2nc[nH]c2c1 | -3 | 2 | -8 | 3 | 4 | . | .
O=C(Nc1ccccc1F)c1ccc2sc([C@H]3C[C@H](O)[C@@H](CO)O3)nc2c1 | 3 | . | -6 | . | . | . | .
COc1cc(C2Oc3ccccc3C=C2[N+](=O)[O-])cc(OC)c1OC (configuration not stated) | 60* | . | 40* | . | . | 95* | 94*
N#Cc1c(-c2ccccc2)nc(SCc2cccc(Cl)c2)[nH]c1=O | 2 | 0 | 0 | 1 | -1 | . | .
CC1CN(c2ccc([N+](=O)[O-])c(NCCOc3ccccc3)c2)CCN1 (configuration not stated) | 5 | 34 | 29* | 5 | 0 | 16 | 0
Nc1nn2cc(-c3ccccc3)nc2c2ccccc12 | -1 | -227 | -3 | 2 | 3 | . | .
